Marks after values point to notes of the source that are not given here.
What was measured:
[1] = Rat repeat-dose toxicity studies: plasma toxicokinetics; type: in vivo; settings: for AUC(0-t) / Cmax: plasma, po; for AUC(0-t) / Cmax / Mean Cave: last day of dosing; for Cmax: Mean Cmax
[2] = Dog 4-, 13-, 39-week repeat-dose general toxicity studies; type: in vivo; settings: both, beagle, dog, in vivo, oral
beagle dogs = assay: as above; type: in vivo
[3] = Rat embryo–fetal development; type: in vivo; settings: female, rat, in vivo, oral
Method in brief: (§1)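 Time-mated female Crl:CD Sprague Dawley rats, 10–12 weeks old at dosing start, gavaged daily (10 ml/kg) with 0 (vehicle), 30, 100 or 1000 mg/kg/day test compound on GDs 6–17; n = 22/group plus a toxicokinetic group. Cesarean-section counts: corpora lutea, implantation sites, preimplantation loss, resorptions. Fetuses weighed and checked for external, visceral and skeletal (Alizarin Red S, after evisceration) abnormalities. Fetal weights compared by ANCOVA/Dunnett with litter size as covariate.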

Time-mated female rats = assay: Rat embryo–fetal development; type: in vivo; settings: for Corpora lutea (mean ± SD) / Implantation sites (mean ± SD) / Preimplantation loss (mean ± SD) / Total resorptions (mean ± SD) / Females with live fetuses / Pregnant females: rat EFD; for Females with live fetuses / Pregnant females: 22 total females
Method in brief: as §1

mouse colitis model = settings: ref Sandborn et al., 2020; cited from earlier work
[4] = Rat EFD study: maternal and fetal plasma toxicokinetics; type: in vivo
[5] = dog, 39-week study, 100 mg/kg/day
[6] = dog, 39-week study, 100 mg/kg/day, reversible
[7] = dog, 39-week study, 30 and 100 mg/kg/day
[8] = maternal rat, 30 and 100 mg/kg/day
[9] = maternal rat, GD 17, 1000 mg/kg/day

Cc1cc(Nc2cc3ncccc3c(N[C@@H]3C[C@H]4CC[C@@H](C3)N4CCC#N)n2)n[nH]1 [izencitinib, Izencitinib]
AUC(0-t) ([1]; female, Sprague-Dawley (Crl:CD), rat, 30 mg/kg/day, Mean AUC0–24, rat female, 30 mg/kg/day oral, 26 weeks): 16.7 ng·h/mL
Cmax ([1]; female, Sprague-Dawley (Crl:CD), rat, 30 mg/kg/day, rat female, 30 mg/kg/day oral, 26 weeks): 6.02 ng/mL
AUC(0-t) ([1]; female, Sprague-Dawley (Crl:CD), rat, 100 mg/kg/day, Mean AUC0–24, rat female, 100 mg/kg/day oral, 26 weeks): 127 ng·h/mL
Cmax ([1]; female, Sprague-Dawley (Crl:CD), rat, 100 mg/kg/day, rat female, 100 mg/kg/day oral, 26 weeks): 32.5 ng/mL
AUC(0-t) ([1]; female, Sprague-Dawley (Crl:CD), rat, 1000 mg/kg/day, Mean AUC0–24, rat female, 1000 mg/kg/day oral, 26 weeks): 453 ng·h/mL
Cmax ([1]; female, Sprague-Dawley (Crl:CD), rat, 1000 mg/kg/day, rat female, 1000 mg/kg/day oral, 26 weeks): 96.3 ng/mL
AUC(0-t) ([1]; female, Sprague-Dawley, rat, 30 mg/kg/day, Mean AUC0–24, rat female, 30 mg/kg/day oral, 4 weeks): 25.7 ng·h/mL
AUC(0-t) ([1]; female, Sprague-Dawley, rat, 30 mg/kg/day, Mean AUC0–24, rat female, 30 mg/kg/day oral, 13 weeks): 54.6 ng·h/mL
AUC(0-t) ([1]; female, Sprague-Dawley, rat, 100 mg/kg/day, Mean AUC0–24, rat female, 100 mg/kg/day oral, 4 weeks): 70.5 ng·h/mL
AUC(0-t) ([1]; female, Sprague-Dawley, rat, 100 mg/kg/day, Mean AUC0–24, rat female, 100 mg/kg/day oral, 13 weeks): 227 ng·h/mL
AUC(0-t) ([1]; female, Sprague-Dawley, rat, 1000 mg/kg/day, Mean AUC0–24, rat female, 1000 mg/kg/day oral, 4 weeks): 384 ng·h/mL
AUC(0-t) ([1]; male, Sprague-Dawley (Crl:CD), rat, 30 mg/kg/day, Mean AUC0–24, rat male, 30 mg/kg/day oral, 26 weeks): 34.6 ng·h/mL
Cmax ([1]; male, Sprague-Dawley (Crl:CD), rat, 30 mg/kg/day, rat male, 30 mg/kg/day oral, 26 weeks): 4.52 ng/mL
AUC(0-t) ([1]; male, Sprague-Dawley (Crl:CD), rat, 100 mg/kg/day, Mean AUC0–24, rat male, 100 mg/kg/day oral, 26 weeks): 95.7 ng·h/mL
Cmax ([1]; male, Sprague-Dawley (Crl:CD), rat, 100 mg/kg/day, rat male, 100 mg/kg/day oral, 26 weeks): 15.8 ng/mL
AUC(0-t) ([1]; male, Sprague-Dawley (Crl:CD), rat, 1000 mg/kg/day, Mean AUC0–24, rat male, 1000 mg/kg/day oral, 26 weeks): 384 ng·h/mL
Cmax ([1]; male, Sprague-Dawley (Crl:CD), rat, 1000 mg/kg/day, rat male, 1000 mg/kg/day oral, 26 weeks): 60.6 ng/mL
AUC(0-t) ([1]; male, Sprague-Dawley, rat, 30 mg/kg/day, Mean AUC0–24, rat male, 30 mg/kg/day oral, 4 weeks): 23.4 ng·h/mL
AUC(0-t) ([1]; male, Sprague-Dawley, rat, 30 mg/kg/day, Mean AUC0–24, rat male, 30 mg/kg/day oral, 13 weeks): 58.2 ng·h/mL
AUC(0-t) ([1]; male, Sprague-Dawley, rat, 100 mg/kg/day, Mean AUC0–24, rat male, 100 mg/kg/day oral, 4 weeks): 71.3 ng·h/mL
AUC(0-t) ([1]; male, Sprague-Dawley, rat, 100 mg/kg/day, Mean AUC0–24, rat male, 100 mg/kg/day oral, 13 weeks): 131 ng·h/mL
AUC(0-t) ([1]; male, Sprague-Dawley, rat, 1000 mg/kg/day, Mean AUC0–24, rat male, 1000 mg/kg/day oral, 4 weeks): 335 ng·h/mL
AUC(0-t) ([1]; male, Sprague-Dawley, rat, 1000 mg/kg/day, Mean AUC0–24, rat male, 1000 mg/kg/day oral, 13 weeks): 452 ng·h/mL
nonclinical:clinical systemic AUC margin at the NOAEL ([1]; rat 26-week study, 1000 mg/kg/day, vs human 300 mg QD): 8 fold
Mean Cave ([1]; rat female, 30 mg/kg/day oral, 4 weeks): 1.07 ng/mL
Mean Cave ([1]; rat female, 30 mg/kg/day oral, 13 weeks): 2.28 ng/mL
Mean Cave ([1]; rat female, 30 mg/kg/day oral, 26 weeks): 0.700 ng/mL
Mean Cave ([1]; rat female, 100 mg/kg/day oral, 4 weeks): 2.94 ng/mL
Mean Cave ([1]; rat female, 100 mg/kg/day oral, 13 weeks): 9.46 ng/mL
Mean Cave ([1]; rat female, 100 mg/kg/day oral, 26 weeks): 5.29 ng/mL
Mean Cave ([1]; rat female, 1000 mg/kg/day oral, 4 weeks): 16.0 ng/mL
Mean Cave ([1]; rat female, 1000 mg/kg/day oral, 13 weeks): 63.8 ng/mL
Mean Cave ([1]; rat female, 1000 mg/kg/day oral, 26 weeks): 18.9 ng/mL
Mean Cave ([1]; rat male, 30 mg/kg/day oral, 4 weeks): 0.975 ng/mL
Mean Cave ([1]; rat male, 30 mg/kg/day oral, 13 weeks): 2.43 ng/mL
Mean Cave ([1]; rat male, 30 mg/kg/day oral, 26 weeks): 1.44 ng/mL
Mean Cave ([1]; rat male, 100 mg/kg/day oral, 4 weeks): 2.97 ng/mL
Mean Cave ([1]; rat male, 100 mg/kg/day oral, 13 weeks): 5.46 ng/mL
Mean Cave ([1]; rat male, 100 mg/kg/day oral, 26 weeks): 3.99 ng/mL
Mean Cave ([1]; rat male, 1000 mg/kg/day oral, 4 weeks): 14.0 ng/mL
Mean Cave ([1]; rat male, 1000 mg/kg/day oral, 13 weeks): 18.8 ng/mL
Mean Cave ([1]; rat male, 1000 mg/kg/day oral, 26 weeks): 16.0 ng/mL
plasma Cave:protein-corrected JAK IC50 ratio ([1]; rat, 30 mg/kg/day): < 1 ×
plasma Cave:uncorrected JAK IC50 ratio ([1]; rat, 30 mg/kg/day): < 1 ×
plasma concentrations versus uncorrected human JAK IC50 threshold ([1]; rat, 100 mg/kg/day): only briefly rose above
plasma Cave:protein-corrected JAK IC50 ratio ([1]; rat, 1000 mg/kg/day): < 1
plasma Cave:uncorrected JAK IC50 ratio ([1]; rat, 1000 mg/kg/day): 1–3 ×
NOAEL at 39 weeks [2]: 30 mg/kg/day
effects on ophthalmology, electrocardiography, food consumption, urinalysis (beagle dogs; all dog studies): No effects
tolerability (beagle dogs; dog 4-week study, 300 mg/kg/day, after 12–13 days): not tolerated
early euthanasia (beagle dogs; dog 4-week study, 300/100 mg/kg/day, days 18 and 19): 3 dogs
early euthanasia (beagle dogs; dog 39-week study, 100 mg/kg/day, at 25–26 weeks, skin observations): 2 dogs
organ weights and microscopic findings in male reproductive tissues (beagle dogs; dog repeat-dose studies, up to highest tested doses): no microscopic findings
effects on lipid levels (beagle dogs; dog repeat-dose toxicity studies, any dose): no effects
dose with decreased hematopoietic and lymphoid cellularity (microscopic) (beagle dogs; dog, 4- and 13-week studies): ≥ 100 mg/kg/day
red blood cell parameters, change (beagle dogs; dog, 4- and 13-week studies, 100 mg/kg/day, reversible): 0.82–0.85 ×
changes in reticulocyte levels (beagle dogs; dog, 4- and 13-week studies, any dose): No changes
no observed adverse effect level (beagle dogs; dog, 4 weeks): 30^c mg/kg/day
effects on white blood cell parameters (beagle dogs; dog, 4 weeks, end of dosing phase): No significant effects
fibrinogen levels, change (beagle dogs; dog, 13- and 39-week studies, 100 mg/kg/day): 1.3–1.4 ×
effects on white blood cell, lymphocyte, or neutrophil counts (beagle dogs; dog, 13 weeks): No izencitinib-related effects
no observed adverse effect level (beagle dogs; dog, 13 weeks): 30^c mg/kg/day
platelets, change (beagle dogs; dog, 13 weeks, 100 mg/kg/day, reversible): 1.5 ×
dose with decreased hematopoietic and lymphoid cellularity (microscopic) (beagle dogs; dog, 39-week study): ≥ 30 mg/kg/day
red blood cell parameters, change (beagle dogs; [5]): 0.76–0.79 ×
tolerability (beagle dogs; [5]): not tolerated
hemoglobin levels, change (beagle dogs; dog, 39-week study, 100 mg/kg/day, after recovery): 0.87 ×
white blood cell counts, change (beagle dogs; dog, 39-week study, 100 mg/kg/day, recovery animals): 1.3 ×
helper T cells (immunophenotyping), change (beagle dogs; [6]): 0.71 ×
lymphocyte counts, change (beagle dogs; [6]): 0.70 ×
total T cells (immunophenotyping), change (beagle dogs; [6]): 0.71 ×
total lymphocytes (immunophenotyping), change (beagle dogs; [6]): 0.70 ×
B cells (immunophenotyping), change (beagle dogs; dog, 39-week study, 100 mg/kg/day, without reversibility in 4-week recovery): 0.59 ×
neutrophils, change (beagle dogs; [7]): 1.3–1.5 ×
platelets, change (beagle dogs; [7]): 1.3–2.2 ×
hematocrit, change (beagle dogs; dog, 39-week study, 30 and 100 mg/kg/day, after recovery): 0.90–0.92 ×
reticulocytes, change (beagle dogs; dog, 39-week study, 30 and 100 mg/kg/day, reversible): 0.45–0.51 ×
red blood cell parameters, change (beagle dogs; dog, 39 weeks, 30 mg/kg/day): 0.90–0.91 ×
white blood cell counts, change (beagle dogs; dog, 39 weeks, 30 mg/kg/day, end of dosing phase): 1.2 ×
effects on prothrombin time or activated partial thromboplastin time (beagle dogs; dog, any dose, 3 studies): No effects
microscopic findings in GI tissues (beagle dogs; dog, up to 100 mg/kg/day, all 3 studies): no adverse microscopic findings
NOAEL [3]: 1000 mg/kg/day
Corpora lutea (mean ± SD) (Time-mated female rats; 30 mg/kg/day oral GDs 6–17): 14 ± 2.0
Implantation sites (mean ± SD) (Time-mated female rats; 30 mg/kg/day oral GDs 6–17): 14 ± 2.0
Preimplantation loss (mean ± SD) (Time-mated female rats; 30 mg/kg/day oral GDs 6–17): 1.0 ± 0.9
Total resorptions (mean ± SD) (Time-mated female rats; 30 mg/kg/day oral GDs 6–17): 0 ± 0.6
Females with live fetuses (Time-mated female rats; 30 mg/kg/day oral GDs 6–17): 22
Pregnant females (Time-mated female rats; 30 mg/kg/day oral GDs 6–17): 22
Corpora lutea (mean ± SD) (Time-mated female rats; 100 mg/kg/day oral GDs 6–17): 14 ± 2.3
Implantation sites (mean ± SD) (Time-mated female rats; 100 mg/kg/day oral GDs 6–17): 13 ± 1.8
Preimplantation loss (mean ± SD) (Time-mated female rats; 100 mg/kg/day oral GDs 6–17): 1.0 ± 1.2
Total resorptions (mean ± SD) (Time-mated female rats; 100 mg/kg/day oral GDs 6–17): 0 ± 0.7
Females with live fetuses (Time-mated female rats; 100 mg/kg/day oral GDs 6–17): 22
Pregnant females (Time-mated female rats; 100 mg/kg/day oral GDs 6–17): 22
Corpora lutea (mean ± SD) (Time-mated female rats; 1000 mg/kg/day oral GDs 6–17): 14 ± 1.7
Implantation sites (mean ± SD) (Time-mated female rats; 1000 mg/kg/day oral GDs 6–17): 13 ± 1.9
Preimplantation loss (mean ± SD) (Time-mated female rats; 1000 mg/kg/day oral GDs 6–17): 1.0 ± 1.0
Total resorptions (mean ± SD) (Time-mated female rats; 1000 mg/kg/day oral GDs 6–17): 0 ± 1.1
Females with live fetuses (Time-mated female rats; 1000 mg/kg/day oral GDs 6–17): 22
Pregnant females (Time-mated female rats; 1000 mg/kg/day oral GDs 6–17): 22
effects on cesarean section parameters (Time-mated female rats; rat, all doses): no effects
fetal external, visceral, or skeletal malformations (Time-mated female rats; rat, all doses): no observations
JAK inhibitor-associated splenic natural killer (NK) cell reductions (mouse colitis model): spared
Cave:protein-corrected IC50 ratio [4, 8]: < 1 ×
Cave:uncorrected IC50 ratio [4, 8]: < 1 ×
Mean Cave ([4]; maternal rat, GD 6, 30 mg/kg/day oral): 0.613 ng/mL
Mean Cave ([4]; maternal rat, GD 6, 100 mg/kg/day oral): 2.15 ng/mL
Mean Cave ([4]; maternal rat, GD 6, 1000 mg/kg/day oral): 16.2 ng/mL
Mean Cave ([4]; maternal rat, GD 17, 30 mg/kg/day oral): 0.663 ng/mL
Mean Cave ([4]; maternal rat, GD 17, 100 mg/kg/day oral): 2.88 ng/mL
plasma Cave:protein-corrected JAK IC50 ratio [4, 9]: < 1 ×
plasma Cave:uncorrected JAK IC50 ratio [4, 9]: 2 ×
time at supratherapeutic plasma levels [4, 9]: 12 to 15 h
Mean Cave ([4]; maternal rat, GD 17, 1000 mg/kg/day oral): 23.8 ng/mL
nonclinical:clinical AUC ratio at the NOAEL ([4]; rat EFD study, 1000 mg/kg/day, vs human 300 mg QD): 10 fold
fetal plasma concentrations, all other samples ([4]; rat fetuses, below lower limit of quantitation): < 1 ng/mL
concentration at 3 h ([4]; rat, fetal plasma, oral, 1000 mg/kg/day): 1.18 ng/mL

— PMC8963331 (Toxicological Sciences, 2022)
